In brackets after ≈: the same amount, converted by molar mass. Activity calls are given as the source filed them.
Tests used:
[1] = Activation of human Kv7.2 W236L mutant/Kv7.3 W265L mutant expressed in CHO cells assessed as 86Rb efflux at 0.001 to 100 uM after 10 mins by microbeta liquid scintillation counting analysis; type: cell-based
[2] = biological target: T1, Voltage-gated potassium channel, KQT; KCNQ2(Kv7.2)/KCNQ3(Kv7.3) (Homo sapiens) (UniProt O43526+O43525); assay: Activation of human Kv7.2/7.3 by patch clamp method relative to ML213
In short: (§1)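 Kv7.2/7.3 EC50s were measured on the IonWorks Quattro (IWQ) automated patch-clamp platform. Efficacy is expressed as % of the maximal response to the reference opener ML213.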

[3] = Kinetic aqueous solubility of the compound by CAD or CLND method; type: physicochemical; conditions: buffer; read-out: Kinetic_solubility
P-gp = assay: Substrate activity at P-gp (unknown origin) assessed as efflux ratio; type: ADME; conditions: human, not told
[4] = biological target: T1, Voltage-gated potassium channel, KQT; KCNQ2(Kv7.2)/KCNQ3(Kv7.3) (Homo sapiens); assay: Activation of human wild type Kv7.2/7.3 expressed in CHO cells assessed as 86Rb efflux at 0.001 to 100 uM after 10 mins by microbeta liquid scintillation counting analysis; type: cell-based
[5] = biological target: Voltage-gated potassium channel, KQT; KCNQ2(Kv7.2)/KCNQ3(Kv7.3) (Homo sapiens, UniProt O43525+O43526); assay: Activation of human Kv7.2/7.3 by patch clamp method; in short: as §1
Voltage-gated potassium channel, KQT; KCNQ2(Kv7.2)/KCNQ3(Kv7.3), sequence (O43526 whole entry): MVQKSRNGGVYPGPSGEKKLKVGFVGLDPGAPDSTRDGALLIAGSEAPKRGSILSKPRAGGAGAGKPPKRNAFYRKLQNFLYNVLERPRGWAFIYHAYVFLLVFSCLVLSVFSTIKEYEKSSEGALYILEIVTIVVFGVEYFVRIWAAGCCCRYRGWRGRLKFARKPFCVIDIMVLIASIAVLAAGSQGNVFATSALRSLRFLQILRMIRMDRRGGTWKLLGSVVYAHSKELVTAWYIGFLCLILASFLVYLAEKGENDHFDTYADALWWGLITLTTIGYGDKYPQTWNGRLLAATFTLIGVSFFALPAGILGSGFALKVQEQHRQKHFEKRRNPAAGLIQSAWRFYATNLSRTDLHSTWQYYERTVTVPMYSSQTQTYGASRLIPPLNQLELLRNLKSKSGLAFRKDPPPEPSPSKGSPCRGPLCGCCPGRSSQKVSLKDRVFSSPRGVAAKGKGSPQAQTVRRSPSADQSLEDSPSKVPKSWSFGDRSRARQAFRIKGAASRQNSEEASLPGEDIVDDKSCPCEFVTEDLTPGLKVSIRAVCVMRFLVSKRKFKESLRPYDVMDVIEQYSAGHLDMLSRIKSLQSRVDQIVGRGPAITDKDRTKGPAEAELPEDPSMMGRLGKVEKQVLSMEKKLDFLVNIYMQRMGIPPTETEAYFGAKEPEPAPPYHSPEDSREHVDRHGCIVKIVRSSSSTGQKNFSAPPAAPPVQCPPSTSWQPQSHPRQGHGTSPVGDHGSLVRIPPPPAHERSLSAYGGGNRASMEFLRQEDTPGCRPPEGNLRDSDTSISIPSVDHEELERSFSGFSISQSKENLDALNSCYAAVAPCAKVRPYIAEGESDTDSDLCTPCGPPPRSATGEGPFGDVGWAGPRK
Voltage-gated potassium channel, KQT; KCNQ2(Kv7.2)/KCNQ3(Kv7.3), sequence (O43525 whole entry): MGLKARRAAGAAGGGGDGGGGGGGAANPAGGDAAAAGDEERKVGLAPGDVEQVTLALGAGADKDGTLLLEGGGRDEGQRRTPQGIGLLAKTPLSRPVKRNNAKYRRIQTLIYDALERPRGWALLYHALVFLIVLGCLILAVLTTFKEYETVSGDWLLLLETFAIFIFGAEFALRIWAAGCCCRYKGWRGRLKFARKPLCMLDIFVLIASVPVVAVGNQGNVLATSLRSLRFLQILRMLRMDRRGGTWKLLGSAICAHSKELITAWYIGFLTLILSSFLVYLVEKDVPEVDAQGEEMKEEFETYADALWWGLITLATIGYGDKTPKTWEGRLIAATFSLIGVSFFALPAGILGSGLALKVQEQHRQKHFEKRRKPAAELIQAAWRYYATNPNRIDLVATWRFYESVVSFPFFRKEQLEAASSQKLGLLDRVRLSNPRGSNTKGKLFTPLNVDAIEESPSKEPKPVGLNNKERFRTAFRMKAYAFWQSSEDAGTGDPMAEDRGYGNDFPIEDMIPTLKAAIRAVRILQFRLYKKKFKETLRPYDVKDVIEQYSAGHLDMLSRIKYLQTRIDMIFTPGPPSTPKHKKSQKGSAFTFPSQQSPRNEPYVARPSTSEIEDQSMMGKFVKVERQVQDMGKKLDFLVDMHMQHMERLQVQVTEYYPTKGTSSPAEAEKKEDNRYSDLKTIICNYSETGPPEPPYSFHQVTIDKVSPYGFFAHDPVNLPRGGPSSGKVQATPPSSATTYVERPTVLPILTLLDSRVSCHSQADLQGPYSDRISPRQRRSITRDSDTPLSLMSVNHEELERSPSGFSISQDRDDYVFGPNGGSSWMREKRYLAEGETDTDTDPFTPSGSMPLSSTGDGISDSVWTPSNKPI

[6] = biological target: T2, Potassium voltage-gated channel subfamily KQT member 4 (Homo sapiens, UniProt P56696); assay: Activation of human Kv7.4 by patch clamp method
T2 sequence (P56696 whole entry): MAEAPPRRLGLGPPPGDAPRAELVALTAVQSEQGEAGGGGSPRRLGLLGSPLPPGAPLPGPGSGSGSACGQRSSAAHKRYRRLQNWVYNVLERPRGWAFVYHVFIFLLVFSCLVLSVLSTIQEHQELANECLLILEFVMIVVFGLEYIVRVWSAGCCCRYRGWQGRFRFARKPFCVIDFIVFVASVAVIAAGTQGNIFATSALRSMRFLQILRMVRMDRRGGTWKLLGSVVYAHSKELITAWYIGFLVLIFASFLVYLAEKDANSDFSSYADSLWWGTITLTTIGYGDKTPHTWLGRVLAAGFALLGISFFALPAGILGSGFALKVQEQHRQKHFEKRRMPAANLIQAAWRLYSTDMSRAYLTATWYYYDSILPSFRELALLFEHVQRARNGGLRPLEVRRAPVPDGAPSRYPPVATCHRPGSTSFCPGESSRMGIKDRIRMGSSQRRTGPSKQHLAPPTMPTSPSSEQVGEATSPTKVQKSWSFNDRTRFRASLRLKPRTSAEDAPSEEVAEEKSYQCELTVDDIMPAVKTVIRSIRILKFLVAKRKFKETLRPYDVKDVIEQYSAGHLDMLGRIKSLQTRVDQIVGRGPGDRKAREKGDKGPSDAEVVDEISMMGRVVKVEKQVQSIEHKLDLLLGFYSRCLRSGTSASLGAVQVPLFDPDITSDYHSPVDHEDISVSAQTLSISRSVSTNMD

[7] = biological target: Voltage-gated potassium channel KCNQ3/KCNQ5 (Homo sapiens, UniProt O43525+Q9NR82); assay: Activation of human Kv7.3/7.5 by patch clamp method
Voltage-gated potassium channel KCNQ3/KCNQ5, sequence (O43525 whole entry): as the sequence (O43525 whole entry) above
Voltage-gated potassium channel KCNQ3/KCNQ5, sequence (Q9NR82 whole entry): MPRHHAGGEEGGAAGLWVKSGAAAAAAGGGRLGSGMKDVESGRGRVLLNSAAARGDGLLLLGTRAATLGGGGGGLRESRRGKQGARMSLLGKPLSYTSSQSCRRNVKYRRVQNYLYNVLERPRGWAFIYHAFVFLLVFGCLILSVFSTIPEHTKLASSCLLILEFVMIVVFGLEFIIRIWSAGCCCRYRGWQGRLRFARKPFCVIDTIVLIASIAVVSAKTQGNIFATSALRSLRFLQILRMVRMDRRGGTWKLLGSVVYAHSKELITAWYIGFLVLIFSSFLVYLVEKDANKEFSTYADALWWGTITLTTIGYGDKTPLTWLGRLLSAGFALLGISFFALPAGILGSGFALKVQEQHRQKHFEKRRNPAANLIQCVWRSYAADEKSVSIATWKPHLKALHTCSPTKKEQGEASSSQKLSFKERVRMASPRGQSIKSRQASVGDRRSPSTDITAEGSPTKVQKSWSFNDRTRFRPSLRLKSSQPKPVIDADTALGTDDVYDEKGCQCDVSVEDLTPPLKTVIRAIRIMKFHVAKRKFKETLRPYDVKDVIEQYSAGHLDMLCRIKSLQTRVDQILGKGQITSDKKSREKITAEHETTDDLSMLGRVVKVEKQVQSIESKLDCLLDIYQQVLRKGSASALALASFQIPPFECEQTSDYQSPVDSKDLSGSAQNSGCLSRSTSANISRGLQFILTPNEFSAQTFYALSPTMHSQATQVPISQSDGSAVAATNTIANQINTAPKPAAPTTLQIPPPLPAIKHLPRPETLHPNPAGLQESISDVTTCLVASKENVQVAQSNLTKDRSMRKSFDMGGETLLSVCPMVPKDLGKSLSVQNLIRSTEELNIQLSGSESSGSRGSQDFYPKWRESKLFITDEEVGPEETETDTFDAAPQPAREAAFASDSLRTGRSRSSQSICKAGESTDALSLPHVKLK

Mus musculus [8] = assay: Anti-seizure activity in CD-1 mouse assessed as increase in seizure threshold at 10 to 60 mg/kg, po by maximal electroshock-threshold test; type: functional, organism-based
Mus musculus [9] = assay: Toxicity in CD-1 mouse at 10 to 60 mg/kg, po by rotarod test; type: organism-based; conditions: in vivo
[10] = Inhibition of carbachol-induced contraction in human bladder at 10 uM; type: tissue-based, Urinary bladder
Mus musculus [11] = assay: Anti-seizure activity in CD-1 mouse model of pentylenetetrazol-induced clonic seizures assessed as effect on time to onset of seizure at 10 to 60 mg/kg, po; type: functional, organism-based
Mus musculus [12] = assay: Anti-seizure activity in CD-1 mouse model of pentylenetetrazol-induced tonic seizures assessed as effect on time to onset of seizure at 10 to 60 mg/kg, po; type: functional, organism-based
[13] = biological target: T1, Voltage-gated potassium channel, KQT; KCNQ2(Kv7.2)/KCNQ3(Kv7.3) (Homo sapiens); assay: Activation of human Kv7.2/7.3 assessed as difference in G-V midpoint between pre-compound and post-compound conditions at 0.016 uM at -90 mV holding potential by QPatch method; type: protein-complex assay
[14] = biological target: T1, Voltage-gated potassium channel, KQT; KCNQ2(Kv7.2)/KCNQ3(Kv7.3) (Homo sapiens); assay: Activation of human Kv7.2/7.3 assessed as difference in G-V midpoint between pre-compound and post-compound conditions at 10 uM at -90 mV holding potential by QPatch method; type: protein-complex assay
[15] = biological target: T1, Voltage-gated potassium channel, KQT; KCNQ2(Kv7.2)/KCNQ3(Kv7.3) (Homo sapiens); assay: Activation of human Kv7.2/7.3 assessed as difference in G-V midpoint between pre-compound and post-compound conditions at 0.08 uM at -90 mV holding potential by QPatch method; type: protein-complex assay
[16] = biological target: T1, Voltage-gated potassium channel, KQT; KCNQ2(Kv7.2)/KCNQ3(Kv7.3) (Homo sapiens); assay: Activation of human Kv7.2/7.3 assessed as difference in G-V midpoint between pre-compound and post-compound conditions at 2 uM at -90 mV holding potential by QPatch method; type: protein-complex assay
[17] = Ratio of drug level in brain to blood of iv dosed mouse; type: ADME, organism-based; conditions: brain and blood
[18] = Activation of Kv7 from rat cortical neurons assessed as reduction in spontaneous neuronal firing activity after 15 mins by multi-electrode array method; conditions: 0.25 h
Mus musculus [19] = assay: Dose normalized AUC (0 to t) in iv dosed mouse; type: ADME, organism-based; conditions: in vivo
[20] = biological target: T1, Voltage-gated potassium channel, KQT; KCNQ2(Kv7.2)/KCNQ3(Kv7.3) (Homo sapiens); assay: Activation of human Kv7.2/7.3 assessed as difference in G-V midpoint between pre-compound and post-compound conditions at 0.4 uM at -90 mV holding potential by QPatch method; type: protein-complex assay
[21] = Clearance in iv dosed mouse; type: ADME, organism-based; conditions: in vivo
[22] = Clearance in human liver microsomes; type: ADME, microsome
[23] = biological target: T1, Voltage-gated potassium channel, KQT; KCNQ2(Kv7.2)/KCNQ3(Kv7.3) (Homo sapiens); assay: Activation of human Kv7.2/7.3 assessed as difference in G-V midpoint between pre-compound and post-compound conditions at 0.048 uM at -90 mV holding potential by QPatch method; type: protein-complex assay
[24] = biological target: T1, Voltage-gated potassium channel, KQT; KCNQ2(Kv7.2)/KCNQ3(Kv7.3) (Homo sapiens); assay: Activation of human Kv7.2/7.3 assessed as difference in G-V midpoint between pre-compound and post-compound conditions at 6 uM at -90 mV holding potential by QPatch method; type: protein-complex assay
[25] = biological target: T1, Voltage-gated potassium channel, KQT; KCNQ2(Kv7.2)/KCNQ3(Kv7.3) (Homo sapiens); assay: Activation of human Kv7.2/7.3 assessed as difference in G-V midpoint between pre-compound and post-compound conditions at 0.24 uM at -90 mV holding potential by QPatch method; type: protein-complex assay
[26] = biological target: T1, Voltage-gated potassium channel, KQT; KCNQ2(Kv7.2)/KCNQ3(Kv7.3) (Homo sapiens); assay: Activation of human Kv7.2/7.3 assessed as difference in G-V midpoint between pre-compound and post-compound conditions at 30 uM at -90 mV holding potential by QPatch method; type: protein-complex assay
[27] = biological target: T1, Voltage-gated potassium channel, KQT; KCNQ2(Kv7.2)/KCNQ3(Kv7.3) (Homo sapiens); assay: Activation of human Kv7.2/7.3 assessed as difference in G-V midpoint between pre-compound and post-compound conditions at 1.2 uM at -90 mV holding potential by QPatch method; type: protein-complex assay
[28] = biological target: T1, Voltage-gated potassium channel, KQT; KCNQ2(Kv7.2)/KCNQ3(Kv7.3) (Homo sapiens); assay: Activation of human Kv7.2/7.3 assessed as difference in G-V midpoint between pre-compound and post-compound conditions at 3 uM at -90 mV holding potential by QPatch method; type: protein-complex assay

| Structure (SMILES) | Activity [1] | %max [2] | solubility kinetic [3] | efflux ratio (P-gp) | Activity [4] | EC50 [5] | EC50 [6] | EC50 [7] | other results |
| --- | --- | --- | --- | --- | --- | --- | --- | --- | --- |
| CS(=O)(=O)c1cccc(CNC(=O)c2cc(C(F)(F)F)ccc2Oc2ccccc2)c1 | > 30 µM | 245% | 23 µM (≈ 10.3 µg/mL) | < 2 | 0.05 µM | 160 nM | – | – | – |
| C[C@H](NC(=O)[C@H]1CC(F)(F)CC[C@@H]1c1ccccc1)c1ccccc1 | – | 140% | 25 µM (≈ 8.59 µg/mL) | < 2 | – | 200 to 400 nM | 4000 nM | 400 nM | – |
| O=C(Nc1ccc(Cl)nc1)c1ccc(F)c(F)c1 | 0.43 to 1.81 µM | – | – | – | 0.46 µM | 460 nM | > 10000 nM | > 10000 nM | Activity (Mus musculus [8]): Dose-dependent effect; Activity (Mus musculus [9]): Non-Toxic |
| CS(=O)(=O)c1cccc([C@H](CO)NC(=O)c2cc(S(F)(F)(F)(F)F)ccc2Oc2ccccc2)c1 | – | 101% | 121 µM (≈ 65 µg/mL) | < 2 | – | 20 to 60 nM | > 10000 nM | 80 nM | inhibition (INH) [10]: Not Active; Activity (Mus musculus [11]): Active; Activity (Mus musculus [12]): Active |
| C[C@H](NC(=O)[C@H]1CCCC[C@@H]1c1ccccc1)c1ccccc1 | > 30 µM | 115% | 57 µM (≈ 17.5 µg/mL) | < 2 | 0.1 µM | 250 nM | – | – | – |
| C[C@H](NC(=O)c1cc(F)c(F)cc1Oc1ccccc1)c1cccc(S(C)(=O)=O)c1 | – | 132% | 145 µM (≈ 62.6 µg/mL) | < 2 | – | 130 to 200 nM | 160 nM | 200 nM | V1/2 [13]: 0.4 mV; V1/2 [14]: 26.8 mV; V1/2 [15]: 5.1 mV; V1/2 [16]: 23.1 mV; Kp [17]: 1.3; IC50 [18]: 110 nM; AUCt/dose (Mus musculus [19]): 0.33 µg·h/mL; V1/2 [20]: 14.3 mV; Activity (Mus musculus [8]): Dose-dependent effect; Activity (Mus musculus [9]): Non-Toxic; Activity (Mus musculus [11]): Active; clearance [21]: 31 mL/min/kg; Activity (Mus musculus [12]): Active |
| CS(=O)(=O)c1cccc([C@H](CO)NC(=O)c2cc(C(F)(F)F)ccc2Oc2ccccc2)c1 | – | 77% | 11 µM (≈ 5.27 µg/mL) | < 2 | – | 80 nM | – | – | – |
| CS(=O)(=O)c1cccc(CNC(=O)c2cc(C(F)(F)F)ccc2Sc2ccccc2)c1 | > 30 µM | 175% | 34 µM (≈ 15.8 µg/mL) | < 2 | 0.02 µM | 200 nM | – | – | CLH [22]: > 3 mL/min/g |
| O=C(N[C@@H](CO)c1cccc(Cl)c1)[C@H]1CC(F)(F)CC[C@@H]1c1ccccc1 | – | 141% | 318 µM (≈ 125 µg/mL) | < 2 | – | 100 to 300 nM | 100 nM | 360 nM | V1/2 [23]: 1.8 mV; V1/2 [24]: 29.5 mV; V1/2 [25]: 10.2 mV; Kp [17]: 0.8; IC50 [18]: 280 nM; AUCt/dose (Mus musculus [19]): 0.51 µg·h/mL; Activity (Mus musculus [8]): Dose-dependent effect; V1/2 [26]: 27.8 mV; Activity (Mus musculus [9]): Non-Toxic; clearance [21]: 48 mL/min/kg; V1/2 [27]: 21 mV |
| Cc1cc(C)c(NC(=O)C2CC3CCC2C3)c(C)c1 (stereo unspecified) | > 11 µM | – | – | – | 0.04 µM | 40 nM | 1600 nM | 500 nM | V1/2 [28]: 24.7 to 28.4 mV |
| O=C(N[C@@H](CO)c1ccccc1)[C@H]1CCCC[C@@H]1c1ccccc1 | – | 165% | 455 µM (≈ 147 µg/mL) | < 2 | – | 790 nM | – | – | – |
| O=C(N[C@@H](CO)c1ccccc1)[C@H]1CC(F)(F)CC[C@@H]1c1ccccc1 | – | 108% | 332 µM (≈ 119 µg/mL) | < 2 | – | 1300 nM | – | – | – |
| C[C@H](NC(=O)c1cc(C(F)(F)F)ccc1Oc1ccccc1)c1cccc(S(C)(=O)=O)c1 | – | 134% | 57 µM (≈ 26.4 µg/mL) | < 2 | – | 40 nM | – | – | – |
| CCOC(=O)Nc1ccc(NCc2ccc(F)cc2)cc1N | > 30 µM | – | – | – | 0.32 µM | – | – | – | – |
| CS(=O)(=O)c1cccc(CNC(=O)c2cc(S(F)(F)(F)(F)F)ccc2Oc2ccccc2)c1 | – | 185% | 7 µM (≈ 3.55 µg/mL) | < 2 | – | 80 nM | – | – | – |
| O=C(N[C@@H](CO)c1cccc(C(F)(F)F)c1)[C@H]1CC(F)(F)CC[C@@H]1c1ccccc1 | – | 96% | 119 µM (≈ 50.9 µg/mL) | < 2 | – | 50 to 80 nM | 20 nM | 250 nM | – |

— ChEMBL document CHEMBL4257569, “Novel KV7 ion channel openers for the treatment of epilepsy and implications for detrusor tissue contraction” (Bioorg Med Chem Lett, 2018)
